From ChEMBL document CHEMBL1932952, “Synthesis and biochemical analysis of 2,2,3,3,4,4,5,5,6,6,7,7-dodecafluoro-N-hydroxy-octanediamides as inhibitors of human histone deacetylases” (Bioorg Med Chem, 2012)

How the values were obtained:
[1] = biological target: T1, Histone deacetylase-like amidohydrolase (Alcaligenes sp. (strain DSM 11172) (Bordetella sp. (strain FB188)), UniProt Q70I53); experiment: Inhibition of Bordetella FB188 HDAH using Boc-L-Lys(acetyl)-MCA as substrate by fluorogenic enzymatic assay
T1 sequence (Q70I53 whole entry): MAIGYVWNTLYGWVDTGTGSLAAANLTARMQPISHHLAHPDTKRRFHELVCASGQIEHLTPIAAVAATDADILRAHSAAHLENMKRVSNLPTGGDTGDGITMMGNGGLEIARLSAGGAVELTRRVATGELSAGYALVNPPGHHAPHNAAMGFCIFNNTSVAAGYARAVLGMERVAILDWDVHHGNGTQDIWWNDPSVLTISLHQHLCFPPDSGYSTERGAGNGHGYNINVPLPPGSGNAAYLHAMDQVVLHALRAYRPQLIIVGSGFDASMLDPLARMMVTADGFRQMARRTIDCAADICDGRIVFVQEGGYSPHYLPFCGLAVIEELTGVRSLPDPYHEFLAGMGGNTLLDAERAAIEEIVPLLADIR

[2] = biological target: Histone deacetylase 1 (Homo sapiens, UniProt Q13547); experiment: Inhibition of recombinant human HDAC1 using Boc-L-Lys(acetyl)-MCA as substrate by fluorogenic enzymatic assay
[3] = biological target: T2, Histone deacetylase 8 (Homo sapiens, UniProt Q9BY41); experiment: Inhibition of recombinant human HDAC8 using Boc-L-Lys(trifluoroacetyl)-MCA as substrate by fluorogenic enzymatic assay
T2 sequence (Q9BY41 whole entry): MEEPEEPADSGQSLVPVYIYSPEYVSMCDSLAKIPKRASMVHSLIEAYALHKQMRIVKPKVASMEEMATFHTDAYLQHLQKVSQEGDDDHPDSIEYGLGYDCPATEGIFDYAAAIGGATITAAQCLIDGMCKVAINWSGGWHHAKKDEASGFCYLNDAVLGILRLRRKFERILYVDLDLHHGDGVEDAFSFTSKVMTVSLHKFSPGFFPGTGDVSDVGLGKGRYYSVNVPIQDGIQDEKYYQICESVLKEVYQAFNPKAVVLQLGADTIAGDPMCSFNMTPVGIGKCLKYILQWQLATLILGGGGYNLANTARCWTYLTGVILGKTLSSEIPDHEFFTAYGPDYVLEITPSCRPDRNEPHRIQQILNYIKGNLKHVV

[4] = biological target: T3, Protein deacetylase HDAC6 (Homo sapiens, UniProt Q9UBN7); experiment: Inhibition of recombinant human HDAC6 using Boc-L-Lys(acetyl)-MCA as substrate by fluorogenic enzymatic assay
T3 sequence (Q9UBN7 whole entry): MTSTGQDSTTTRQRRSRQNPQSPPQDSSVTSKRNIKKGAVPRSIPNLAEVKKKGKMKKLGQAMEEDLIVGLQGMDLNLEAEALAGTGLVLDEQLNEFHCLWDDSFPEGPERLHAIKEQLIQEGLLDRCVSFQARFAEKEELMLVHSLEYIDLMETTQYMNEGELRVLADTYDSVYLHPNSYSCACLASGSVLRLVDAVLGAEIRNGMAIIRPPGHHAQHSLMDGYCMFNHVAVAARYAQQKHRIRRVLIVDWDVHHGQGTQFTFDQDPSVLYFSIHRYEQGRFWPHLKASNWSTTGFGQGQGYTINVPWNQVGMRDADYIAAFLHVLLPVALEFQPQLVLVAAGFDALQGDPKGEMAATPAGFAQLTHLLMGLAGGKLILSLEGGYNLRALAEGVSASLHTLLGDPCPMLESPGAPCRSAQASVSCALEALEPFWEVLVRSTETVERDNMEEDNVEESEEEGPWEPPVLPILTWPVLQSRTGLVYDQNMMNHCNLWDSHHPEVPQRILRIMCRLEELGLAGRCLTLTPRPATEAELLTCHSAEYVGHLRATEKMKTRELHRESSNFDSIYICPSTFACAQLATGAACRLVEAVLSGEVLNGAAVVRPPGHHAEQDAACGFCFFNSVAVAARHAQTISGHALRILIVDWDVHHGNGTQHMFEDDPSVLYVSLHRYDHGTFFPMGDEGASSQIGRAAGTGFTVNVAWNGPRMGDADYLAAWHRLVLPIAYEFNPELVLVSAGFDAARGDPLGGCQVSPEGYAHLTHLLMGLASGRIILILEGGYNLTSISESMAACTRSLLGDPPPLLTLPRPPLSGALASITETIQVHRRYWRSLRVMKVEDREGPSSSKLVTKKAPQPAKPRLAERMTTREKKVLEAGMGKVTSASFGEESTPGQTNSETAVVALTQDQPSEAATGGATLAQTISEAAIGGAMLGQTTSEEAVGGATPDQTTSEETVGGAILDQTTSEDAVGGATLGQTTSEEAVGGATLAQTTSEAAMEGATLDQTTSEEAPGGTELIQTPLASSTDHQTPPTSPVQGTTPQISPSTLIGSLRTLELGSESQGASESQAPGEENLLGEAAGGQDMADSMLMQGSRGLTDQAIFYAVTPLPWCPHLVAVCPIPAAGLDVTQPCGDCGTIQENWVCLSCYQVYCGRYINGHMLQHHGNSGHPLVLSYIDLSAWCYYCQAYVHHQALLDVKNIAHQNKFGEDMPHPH

[5] = biological target: Histone deacetylase; experiment: Inhibition of HDAC in human K562 cells using Boc-L-Lys(acetyl)-MCA as substrate by fluorogenic cellular assay; assay type: cell-based
Method in brief: (§1)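 K562 cells were grown in RPMI with 10% FCS, L-glutamine and gentamycin, then pelleted. Lysis in 50 mM Tris–HCl pH 8.5, 1 M NaCl, 1 mM MgCl₂, Triton X-100 (up to 5× pellet volume), 2 h at 37 °C. The diluted lysate replaces recombinant enzyme in the two-step fluorogenic trypsin-coupled assay with substrate at 20 µM final. Read-out is AMC fluorescence (ex 390, em 460 nm), giving IC50.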

[6] = biological target: T4, Histone deacetylase 7 (Homo sapiens, UniProt Q8WUI4); experiment: Inhibition of recombinant human HDAC7 using Boc-L-Lys(trifluoroacetyl)-MCA as substrate by fluorogenic enzymatic assay
T4 sequence (Q8WUI4 whole entry): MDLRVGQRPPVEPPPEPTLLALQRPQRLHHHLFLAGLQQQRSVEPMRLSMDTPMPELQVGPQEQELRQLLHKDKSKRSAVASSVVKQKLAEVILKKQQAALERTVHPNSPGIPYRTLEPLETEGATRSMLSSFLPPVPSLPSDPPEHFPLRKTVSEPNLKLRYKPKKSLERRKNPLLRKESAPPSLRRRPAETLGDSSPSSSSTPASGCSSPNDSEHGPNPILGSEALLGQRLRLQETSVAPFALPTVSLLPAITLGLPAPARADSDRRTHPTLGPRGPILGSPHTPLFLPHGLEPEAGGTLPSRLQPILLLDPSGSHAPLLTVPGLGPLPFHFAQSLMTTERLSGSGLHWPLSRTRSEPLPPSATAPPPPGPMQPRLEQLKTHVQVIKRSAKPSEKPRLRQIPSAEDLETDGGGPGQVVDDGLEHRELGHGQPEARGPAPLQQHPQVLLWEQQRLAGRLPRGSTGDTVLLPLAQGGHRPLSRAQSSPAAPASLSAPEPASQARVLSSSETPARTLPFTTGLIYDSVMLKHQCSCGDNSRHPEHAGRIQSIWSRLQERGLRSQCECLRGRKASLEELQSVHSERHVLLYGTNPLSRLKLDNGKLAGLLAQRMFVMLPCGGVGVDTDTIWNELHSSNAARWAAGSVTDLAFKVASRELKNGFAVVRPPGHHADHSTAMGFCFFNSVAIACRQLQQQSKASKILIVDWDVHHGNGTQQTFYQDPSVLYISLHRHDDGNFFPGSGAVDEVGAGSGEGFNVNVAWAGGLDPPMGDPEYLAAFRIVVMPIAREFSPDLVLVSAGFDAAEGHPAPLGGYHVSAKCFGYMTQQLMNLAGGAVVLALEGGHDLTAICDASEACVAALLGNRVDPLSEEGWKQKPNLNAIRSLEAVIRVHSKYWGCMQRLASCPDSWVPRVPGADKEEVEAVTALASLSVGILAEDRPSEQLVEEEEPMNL

[7] = biological target: Histone deacetylase; experiment: Inhibition of HDAC in human K562 cells using Boc-L-Lys(trifluoroacetyl)-MCA as substrate by fluorogenic cellular assay; assay type: cell-based; method in brief: as §1

Sequence of Histone deacetylase 1 (Q13547 whole entry): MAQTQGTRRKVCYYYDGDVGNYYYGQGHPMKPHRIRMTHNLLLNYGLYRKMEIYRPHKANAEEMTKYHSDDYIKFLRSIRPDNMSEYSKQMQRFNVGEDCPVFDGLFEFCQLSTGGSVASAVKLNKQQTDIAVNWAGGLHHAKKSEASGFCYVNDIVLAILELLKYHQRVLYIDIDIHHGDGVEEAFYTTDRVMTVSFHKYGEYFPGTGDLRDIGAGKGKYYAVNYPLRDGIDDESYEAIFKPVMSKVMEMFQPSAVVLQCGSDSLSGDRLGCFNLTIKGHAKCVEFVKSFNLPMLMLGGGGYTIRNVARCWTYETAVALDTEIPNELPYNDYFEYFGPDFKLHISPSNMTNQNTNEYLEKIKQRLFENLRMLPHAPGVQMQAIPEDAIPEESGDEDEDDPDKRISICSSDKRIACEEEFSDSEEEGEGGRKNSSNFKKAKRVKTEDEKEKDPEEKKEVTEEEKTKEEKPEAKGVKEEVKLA

Structure (SMILES)	Kd [1] [µM]	Kd [2] [µM]	Kd [3] [µM]	Kd [4] [µM]	IC50 [5] [µM]	Kd [6] [µM]	IC50 [7] [µM]
O=C(NO)C(F)(F)C(F)(F)C(F)(F)C(F)(F)C(F)(F)C(F)(F)C(=O)Nc1ccccc1-c1ccccc1	0.86	49	5.3	9.2	> 50	14	> 50
O=C(NO)C(F)(F)C(F)(F)C(F)(F)C(F)(F)C(F)(F)C(F)(F)C(=O)Nc1ccc(Cl)cc1	0.21	12	35	23		19	
O=C(NO)C(F)(F)C(F)(F)C(F)(F)C(F)(F)C(F)(F)C(F)(F)C(=O)Nc1ccc(-c2cn(-c3ccccc3)nn2)cc1	7	> 100	> 100	8.2		30	
O=C(NO)C(F)(F)C(F)(F)C(F)(F)C(F)(F)C(F)(F)C(F)(F)C(=O)Nc1cccc2ccccc12	0.37	29	19	32		20	
O=C(NO)C(F)(F)C(F)(F)C(F)(F)C(F)(F)C(F)(F)C(F)(F)C(=O)Nc1ccc2cc3ccccc3cc2c1	9.1	65	60	11		38	
O=C(NO)C(F)(F)C(F)(F)C(F)(F)C(F)(F)C(F)(F)C(F)(F)C(=O)Nc1ccc2ccc3cccc4ccc1c2c34	0.6	22	47	17		75	
O=C(NO)C(F)(F)C(F)(F)C(F)(F)C(F)(F)C(F)(F)C(F)(F)C(=O)Nc1ccc2ccccc2c1	0.16	12	49	6.8	> 50	11	45
Cc1ccc(NC(=O)C(F)(F)C(F)(F)C(F)(F)C(F)(F)C(F)(F)C(F)(F)C(=O)NO)cc1	0.27	14	34	> 100		52	
CC(=O)Nc1ccc(NC(=O)C(F)(F)C(F)(F)C(F)(F)C(F)(F)C(F)(F)C(F)(F)C(=O)NO)cc1	1.3	18	36	9.2	> 50	13	> 50
O=C(NO)C(F)(F)C(F)(F)C(F)(F)C(F)(F)C(F)(F)C(F)(F)C(=O)Nc1ccc(-c2ccccc2)cc1	8.8	31	57	49		14	
